Reference: ChEMBL document CHEMBL1147016, “Vasorelaxant activity of phthalazinones and related compounds” (Bioorg Med Chem Lett, 2006)

Assays:
[1] = target: T1, Alpha-1D adrenergic receptor (Rattus norvegicus, UniProt P23944); test: Vasorelaxation of phenylephrine-stimulated Wistar rat aorta contraction; assay type: functional, tissue-based
T1 sequence (P23944 whole entry): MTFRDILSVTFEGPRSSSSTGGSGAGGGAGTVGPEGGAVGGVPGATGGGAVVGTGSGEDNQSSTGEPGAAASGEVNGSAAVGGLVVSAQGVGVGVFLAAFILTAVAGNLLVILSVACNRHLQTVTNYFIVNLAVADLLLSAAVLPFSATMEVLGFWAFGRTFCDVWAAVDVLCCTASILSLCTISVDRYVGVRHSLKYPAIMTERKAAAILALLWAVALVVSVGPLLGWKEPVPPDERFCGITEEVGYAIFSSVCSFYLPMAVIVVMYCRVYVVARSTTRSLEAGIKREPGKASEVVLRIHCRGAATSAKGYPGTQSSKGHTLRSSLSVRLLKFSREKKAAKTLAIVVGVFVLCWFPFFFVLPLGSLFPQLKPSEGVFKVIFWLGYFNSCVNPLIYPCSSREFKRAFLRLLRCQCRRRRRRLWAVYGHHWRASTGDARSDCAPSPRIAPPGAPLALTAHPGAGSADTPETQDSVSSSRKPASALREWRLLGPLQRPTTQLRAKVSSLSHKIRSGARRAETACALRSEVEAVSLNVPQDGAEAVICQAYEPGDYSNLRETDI
How it was run: (§1)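 Isolated rat aorta rings equilibrated 1 h at 2 g resting tension in Krebs solution, changed periodically. Contracted with 10^-5 M phenylephrine; at steady maximal contraction compounds added progressively over 30 min up to 10^-5 M or 10^-4 M. Responses read after 30 min as % relaxation of PE contraction; EC50 calculated when relaxation exceeded 60%.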

[2] = target: T2, Alpha-1D adrenergic receptor (Rattus norvegicus) (UniProt P23944); test: Inhibition of phenylephrine-stimulated Wistar rat aorta contraction at 10 uM; assay type: functional, tissue-based; set-up: scale not given: the % may be the effect or the level left; how it was run: as §1
T2 sequence (whole entry): T1 sequence (P23944 whole entry)

[3] = target: T3, Alpha-1A adrenergic receptor (Rattus norvegicus) (UniProt P43140); test: Inhibition of noradrenaline-stimulated Wistar rat vas deferens contraction at 1 uM; assay type: functional
T3 sequence (whole entry): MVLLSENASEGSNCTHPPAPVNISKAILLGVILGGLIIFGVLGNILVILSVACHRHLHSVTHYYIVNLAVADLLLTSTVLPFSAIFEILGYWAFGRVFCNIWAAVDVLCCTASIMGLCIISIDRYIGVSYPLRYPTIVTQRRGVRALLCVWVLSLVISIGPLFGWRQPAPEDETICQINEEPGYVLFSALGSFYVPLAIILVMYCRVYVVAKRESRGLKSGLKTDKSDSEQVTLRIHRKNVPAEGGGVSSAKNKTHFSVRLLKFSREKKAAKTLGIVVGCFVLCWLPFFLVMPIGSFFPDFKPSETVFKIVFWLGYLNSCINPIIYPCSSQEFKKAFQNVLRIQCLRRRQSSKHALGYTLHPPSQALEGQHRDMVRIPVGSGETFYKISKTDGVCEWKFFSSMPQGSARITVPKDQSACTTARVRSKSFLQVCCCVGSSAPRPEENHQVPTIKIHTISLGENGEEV
How it was run: (§2)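 Wistar rat vas deferens cleaned of connective tissue, held in Krebs–Henseleit at 37 °C, 95% O2–5% CO2, 1 g resting tension. Control noradrenaline concentration–response curve obtained, tissue then equilibrated with a fixed compound concentration for at least 30 min before a second NA curve. Time-matched controls; responses as % of control maximum; means ± SE.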

[4] = target: T3, Alpha-1A adrenergic receptor (Rattus norvegicus); test: Affinity to Adrenergic alpha-1A receptor in Wistar rat vas deferens; assay type: tissue-based; how it was run: as §2
[5] = target: T3, Alpha-1A adrenergic receptor (Rattus norvegicus); test: Inhibition of noradrenaline-stimulated Wistar rat vas deferens contraction at 10 uM; assay type: functional; how it was run: as §2
[6] = target: T2, Alpha-1D adrenergic receptor (Rattus norvegicus); test: Inhibition of phenylephrine-stimulated Wistar rat aorta contraction at 100 uM; assay type: functional, tissue-based; set-up: scale not given: the % may be the effect or the level left; how it was run: as §1
[7] = target: T4, Alpha-1A adrenergic receptor (Rattus norvegicus, UniProt P43140); test: Vasorelaxation of noradrenaline-stimulated Wistar rat vas deferens contraction; assay type: functional, tissue-based; how it was run: as §2
T4 sequence (P43140 whole entry): T3 sequence (whole entry)

[8] = target: T5, Alpha-1B adrenergic receptor (Rattus norvegicus) (UniProt P15823); test: Affinity to Adrenergic alpha-1B receptor in Wistar rat spleen; assay type: tissue-based
T5 sequence (whole entry): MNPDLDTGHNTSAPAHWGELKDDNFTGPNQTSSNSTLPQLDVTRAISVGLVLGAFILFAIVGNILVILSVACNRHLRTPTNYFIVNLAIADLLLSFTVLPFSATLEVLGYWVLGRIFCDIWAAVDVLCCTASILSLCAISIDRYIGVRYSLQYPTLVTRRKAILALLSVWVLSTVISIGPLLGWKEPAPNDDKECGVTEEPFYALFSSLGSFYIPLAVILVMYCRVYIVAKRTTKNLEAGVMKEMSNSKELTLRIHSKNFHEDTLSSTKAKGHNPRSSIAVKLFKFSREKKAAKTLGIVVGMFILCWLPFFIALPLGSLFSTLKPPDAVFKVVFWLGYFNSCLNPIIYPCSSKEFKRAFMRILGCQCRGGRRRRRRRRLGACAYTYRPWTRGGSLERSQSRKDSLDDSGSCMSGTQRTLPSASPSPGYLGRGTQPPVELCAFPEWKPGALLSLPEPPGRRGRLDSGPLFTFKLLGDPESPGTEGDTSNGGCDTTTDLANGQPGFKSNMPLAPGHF
How it was run: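 Longitudinal rat spleen strips at 1 g tension in Krebs, 37 °C. After stabilisation, single 10^-4 M phenylephrine dose, washout, then PE dose–response curves on two separate strips, control and after 30 min incubation with compound. Values as % of the first PE response.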

[9] = target: T2, Alpha-1D adrenergic receptor (Rattus norvegicus); test: Affinity to Adrenergic Alpha-1D receptor in Wistar rat aorta; assay type: tissue-based
How it was run: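 Rat aorta rings stabilised, then cumulative vasoconstrictor additions until plateau; contraction as % of control response. Protocol repeated after 30 min compound incubation.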

SMILES | EC50 [1] | Activity [2] | other results
CSc1ccc(Cc2nn(-c3ccc([N+](=O)[O-])cc3)c(=O)c3ccccc23)cc1 | > 100 µM |  | 
COc1ccc(Cc2nn(-c3ccccc3)c(=O)c3ccccc23)cc1OC | > 100 µM |  | 
COc1cc(Cc2nn(C)c(=O)c3ccccc23)cc(OC)c1OC | > 10 µM | 16.7% | 
Oc1nnc(Cc2ccc(Cl)cc2)c2ccccc12 |  | 89.9% | inhibition [3]: 16.3%; pD'2 [4]: 5.4; inhibition [5]: 76.3%
COc1ccc(Cc2nn(-c3ccc(Br)cc3)c(=O)c3ccccc23)cc1OC | > 100 µM |  | 
O=c1c2ccccc2c(Cc2ccc(Cl)cc2)nn1-c1ccc([N+](=O)[O-])cc1 | 29 µM |  | 
CCCCn1nc(Cc2ccc(Cl)cc2)c2ccccc2c1=O | > 100 µM |  | 
COc1cc(Cc2nnc(O)c3ccccc23)cc(OC)c1OC | > 100 µM |  | Activity [6]: 34.3%
O=c1c2ccccc2c(Cc2ccc(Cl)cc2)nn1-c1ccccc1 | > 100 µM |  | 
Oc1nnc(Cc2ccc(Cl)c(Cl)c2)c2ccccc12 | ≤ 10 µM | 53.8% | 
COc1ccc(Cc2nnc(O)c3ccccc23)cc1 | > 10 µM |  | Activity [6]: 39.3%
CSc1ccc(Cc2nn(C(C)(C)C)c(=O)c3ccccc23)cc1 | > 100 µM |  | 
COc1ccc(CC(=O)c2ccccc2C(=O)N2CCCCC2)cc1OC |  | 30% | 
Cn1nc(Cc2cccc3ccccc23)c2ccccc2c1=O | 14 µM | 39.8% | 
Cn1nc(Cc2ccccc2)c2ccccc2c1=O | ≤ 10 µM | 55.7% | EC50 [7]: 1.5 µM; inhibition [3]: 36.6%; pD'2 [4]: 5.8; inhibition [5]: 98.8%
CCn1nc(Cc2ccc(SC)cc2)c2ccccc2c1=O | > 100 µM |  | 
C=CCn1nc(Cc2ccc(SC)cc2)c2ccccc2c1=O | > 100 µM |  | 

SMILES | EC50 [1] | Activity [2] | other results
COc1ccc(CCc2cc(O)cc(OC)c2C(=O)O)cc1 |  |  | Activity [6]: 34%
CSc1ccc(Cc2nn(-c3ccccc3)c(=O)c3ccccc23)cc1 | > 100 µM |  | 
Oc1nnc(Cc2ccc3ccccc3c2)c2ccccc12 | > 10 µM | 43.9% | 
CSc1ccc(Cc2nn(-c3ccc(Br)cc3)c(=O)c3ccccc23)cc1 | > 100 µM |  | 
CSc1ccc(Cc2nnc(O)c3ccccc23)cc1 |  | 66% | 
O=c1c2ccccc2c(Cc2ccc(Cl)cc2)nn1-c1ccc(Br)cc1 | > 30 µM |  | 
COc1ccc(Cc2nn(-c3ccc([N+](=O)[O-])cc3)c(=O)c3ccccc23)cc1OC | > 100 µM |  | 
OC1(Cc2ccc3c(c2)OCO3)c2ccccc2C2=NCCN21 (stereo unspecified) |  | 47% | 
O=c1[nH]nc(Cc2ccccc2)c2ccccc12 | ≤ 10 µM | 53% | 
COc1ccc(Cc2nn(C)c(=O)c3ccccc23)cc1 | < 100 µM |  | Activity [6]: 61.6%
Cn1nc(Cc2ccc3ccccc3c2)c2ccccc2c1=O | > 10 µM | 44.6% | 
COc1ccc(CCc2cc(O)cc(OC)c2C(=O)N2CCCCC2)cc1 |  |  | Activity [6]: 51%
CCCCn1nc(Cc2ccc(SC)cc2)c2ccccc2c1=O | > 100 µM |  | 
COc1ccc(C(=O)C(=O)c2ccccc2C(=O)N2CCCCC2)cc1OC |  | 70% | 
CC(C)(C)n1nc(Cc2ccc(Cl)cc2)c2ccccc2c1=O | > 100 µM |  | 
COc1ccc(Cc2nn(C(C)(C)C)c(=O)c3ccccc23)cc1OC | 10 µM |  | 

Continued, in another order:

EC50 [1] | Activity [2] | SMILES | other results
4.9 µM | 60.3% | Cn1nc(Cc2ccc(Cl)c(Cl)c2)c2ccccc2c1=O | 
4.4 µM | 79.2% | Oc1nnc(Cc2cccc3ccccc23)c2ccccc12 | 
5.5 µM |  | CSc1ccc(Cc2n[nH]c(=O)c3ccccc23)cc1 | 
3.7 µM | 83.8% | COc1ccc(Cc2nnc(O)c3ccccc23)cc1OC | 
1.2 µM | 80.7% | Cn1nc(Cc2ccc(Cl)cc2Cl)c2ccccc2c1=O | 
< 10 µM | 61.3% | Oc1nnc(Cc2ccc(Cl)cc2Cl)c2ccccc12 | 
0.43 µM | 99.3% | Cn1nc(Cc2ccc(Cl)cc2)c2ccccc2c1=O | EC50 [7]: 0.81 µM; pD'2 [8]: 5.55; inhibition [3]: 61.5%; pD'2 [9]: 5.4; pD'2 [4]: 6.1; inhibition [5]: 95.4%
1.4 µM | 84% | Cn1nc(Cc2ccccc2Cl)c2ccccc2c1=O | 
2.9 µM | 86.7% | Oc1nnc(Cc2ccc3c(c2)OCO3)c2ccccc12 | EC50 [7]: 3 µM; inhibition [3]: 24.3%; pD'2 [4]: 5.5; inhibition [5]: 78.8%
2.2 µM | 67.7% | COc1ccc(Cc2nn(C)c(=O)c3ccccc23)cc1OC | 
0.93 µM | 90.2% | Cn1nc(Cc2ccc3c(c2)OCO3)c2ccccc2c1=O | 
1.9 µM | 76.3% | Oc1nnc(Cc2ccccc2Cl)c2ccccc12 | 
0.79 µM |  | O=c1[nH]nc(Cc2ccc(Cl)cc2)c2ccccc12 | EC50 [7]: 3.9 µM
9.8 µM |  | C=CCn1nc(Cc2ccc(OC)c(OC)c2)c2ccccc2c1=O | 
2.6 µM |  | C=CCn1nc(Cc2ccc(Cl)cc2)c2ccccc2c1=O | EC50 [7]: 4.4 µM; inhibition [3]: 16.9%; pD'2 [4]: 5.4; inhibition [5]: 70.4%
5.4 µM |  | CCCCn1nc(Cc2ccc(OC)c(OC)c2)c2ccccc2c1=O | 
1.3 µM |  | CCn1nc(Cc2ccc(Cl)cc2)c2ccccc2c1=O | 
5.3 µM |  | CCn1nc(Cc2ccc(OC)c(OC)c2)c2ccccc2c1=O | 
0.93 µM | 87.2% | CSc1ccc(Cc2nn(C)c(=O)c3ccccc23)cc1 | 
